Measurements taken from ChEMBL document CHEMBL4819109, “Discovery of boronic acid-based potent activators of tumor pyruvate kinase M2 and development of gastroretentive nanoformulation for oral dosing” (Bioorg Med Chem Lett, 2021).
Activity calls are given as the source filed them. No cut-off for these calls is given here.

How the values were obtained:
Pyruvate kinase PKM [1] = biological target: T1, Pyruvate kinase PKM (Homo sapiens, UniProt P14618); experiment: Activation of PKM2 (unknown origin) by pyruvate kinase-lactate dehydrogenase coupled assay
Target sequence in this assay (P14618 whole entry): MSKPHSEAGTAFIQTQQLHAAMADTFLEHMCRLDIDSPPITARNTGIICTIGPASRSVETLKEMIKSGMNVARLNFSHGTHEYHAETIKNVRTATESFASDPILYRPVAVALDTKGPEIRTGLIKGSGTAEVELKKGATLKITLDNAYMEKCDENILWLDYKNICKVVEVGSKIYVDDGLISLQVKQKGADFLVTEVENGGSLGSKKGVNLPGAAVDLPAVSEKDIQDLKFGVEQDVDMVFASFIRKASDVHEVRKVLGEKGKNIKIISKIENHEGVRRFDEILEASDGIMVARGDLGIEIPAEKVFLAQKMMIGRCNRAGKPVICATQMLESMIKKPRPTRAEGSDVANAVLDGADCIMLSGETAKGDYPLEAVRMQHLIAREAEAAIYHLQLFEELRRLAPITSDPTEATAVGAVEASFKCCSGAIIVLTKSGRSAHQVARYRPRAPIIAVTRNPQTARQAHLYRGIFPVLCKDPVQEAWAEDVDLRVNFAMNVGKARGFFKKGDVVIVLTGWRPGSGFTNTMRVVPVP

[2] = Growth inhibition of human BCL2 Jurkat cells by MTT assay; assay type: functional
Outline: (§1)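 Cells were treated with varying compound concentrations and viability was read by MTT assay. IC50 values are reported ± error. Normal fibroblasts were tested alongside.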

MCF7 [3] = experiment: Growth inhibition of human MCF7 cells by MTT assay; assay type: functional, cell-based; outline: as §1
MDA-MB-231 = experiment: Growth inhibition of human MDA-MB-231 cells by MTT assay; assay type: functional, cell-based; outline: as §1
[4] = Growth inhibition of human Mesenchymal stem cells by MTT assay; assay type: tissue-based; outline: as §1
COLO 201 = experiment: Growth inhibition of human Colo-201 cells by MTT assay; assay type: functional, cell-based; outline: as §1
MCF7 [5] = experiment: Induction of apoptosis in human MCF7 cells assessed as early apoptotic cells at 100 nM incubated for 48 hrs by AnnexinV/PI staining based flow cytometry; assay type: functional
MCF7 [6] = experiment: Induction of apoptosis in human MCF7 cells assessed as late apoptotic cells at 100 nM incubated for 48 hrs by AnnexinV/PI staining based flow cytometry; assay type: functional
MCF7 [7] = experiment: Induction of apoptosis in human MCF7 cells assessed as viable cells at 100 nM incubated for 48 hrs by AnnexinV/PI staining based flow cytometry; assay type: functional; details: read-out: Activity
Pyruvate kinase PKM [8] = biological target: T1, Pyruvate kinase PKM; experiment: Activation of PKM2 (unknown origin) assessed as increase in tetramer formation by measuring scattering by Dynamic Light Scattering assay; details: filed as activator
Target sequence in this assay (P14618 2-531 limits assumed): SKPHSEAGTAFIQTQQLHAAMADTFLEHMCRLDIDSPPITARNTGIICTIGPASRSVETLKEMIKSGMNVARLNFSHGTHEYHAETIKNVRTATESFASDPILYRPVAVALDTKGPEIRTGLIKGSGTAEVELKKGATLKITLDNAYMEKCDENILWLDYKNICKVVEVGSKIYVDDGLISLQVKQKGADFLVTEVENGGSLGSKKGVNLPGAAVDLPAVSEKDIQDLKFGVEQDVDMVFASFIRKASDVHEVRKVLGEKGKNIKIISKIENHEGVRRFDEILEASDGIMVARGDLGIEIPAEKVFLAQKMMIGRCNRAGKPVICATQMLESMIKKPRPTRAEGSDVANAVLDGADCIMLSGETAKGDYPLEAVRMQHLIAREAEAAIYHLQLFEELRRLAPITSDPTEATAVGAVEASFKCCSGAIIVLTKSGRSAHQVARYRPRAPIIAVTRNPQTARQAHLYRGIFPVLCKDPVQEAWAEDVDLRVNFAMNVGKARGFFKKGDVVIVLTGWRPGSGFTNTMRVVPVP

Pyruvate kinase PKM [9] = biological target: T1, Pyruvate kinase PKM; experiment: Activation of […] in human MCF7 cells assessed as increase in tetramer formation at 100 nM measured after 48 hrs by DSS cross linker assay; assay type: cell-based; details: filed as activator
Outline: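 MCF-7 cells exposed to 100 nM for 48 h, then cross-linked with disuccinimidyl suberate (DSS). Tetrameric PKM2 was read as the 250 kDa band and compared with untreated MCF-7 control cells.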
Target sequence in this assay (P14618 2-531 limits assumed): as above

MCF7 [10] = experiment: Induction of apoptosis in human MCF7 cells assessed as necrotic cells at 100 nM incubated for 48 hrs by AnnexinV/PI staining based flow cytometry; assay type: functional

CCOC(=O)/C(=C\c1ccc(B(O)O)cc1)C(=O)c1sc(Nc2ccc(F)cc2)nc1-c1ccccc1
EC50 (Pyruvate kinase PKM [1]): 6.11 µM
IC50 [2]: 0.09 µM
IC50 (MCF7 [3]): 2.71 µM
IC50 (MDA-MB-231): 36.6 µM
IC50 [4]: 29.4 µM
IC50 (COLO 201): 5.58 µM

CCOC(=O)/C(=C\c1ccc(B(O)O)cc1)C(=O)c1sc(Nc2ccc(Cl)cc2)nc1N(C)C
EC50 (Pyruvate kinase PKM [1]): 5.69 µM
Activity (MCF7 [5]): 8.81%
IC50 [2]: 2.82 µM
Activity (MCF7 [6]): 23.5%
viability at 0.1 µM (MCF7 [7]): 45.3%
Activity (Pyruvate kinase PKM [8]): Active
IC50 (MCF7 [3]): 0.08 µM
Activity (Pyruvate kinase PKM [9]): Active
IC50 (MDA-MB-231): 34.9 µM
IC50 [4]: 23.9 µM
Activity (MCF7 [10]): 22.37%
IC50 (COLO 201): 3.75 µM

CCOC(=O)/C(=C\c1ccc(B(O)O)cc1)C(=O)c1sc(Nc2ccccc2)nc1N(C)C
EC50 (Pyruvate kinase PKM [1]): 7.15 µM
IC50 [2]: 6.36 µM
IC50 (MCF7 [3]): 1.5 µM
IC50 (MDA-MB-231): 38 µM
IC50 [4]: 40.6 µM
IC50 (COLO 201): 2.81 µM

CCOC(=O)/C(=C\c1ccc(B(O)O)cc1)C(=O)c1sc(Nc2ccc(OC)cc2)nc1N(C)C
EC50 (Pyruvate kinase PKM [1]): 8.17 µM
IC50 [2]: 0.57 µM
IC50 (MCF7 [3]): 2.72 µM
IC50 (MDA-MB-231): 58.7 µM
IC50 [4]: 25.8 µM
IC50 (COLO 201): 5.5 µM

COc1cccc2c1C(=O)c1c(O)c3c(c(O)c1C2=O)C[C@@](O)(C(=O)CO)C[C@@H]3O[C@H]1C[C@H](N)[C@H](O)[C@H](C)O1 [DOXORUBICIN]
IC50 [2]: 3.03 µM
IC50 (MDA-MB-231): 1.3 µM
IC50 [4]: 2.37 µM
IC50 (COLO 201): 0.8 µM
